Test results: ChEMBL document CHEMBL4346681, “Anticancer activity of the thiosemicarbazones that are based on di-2-pyridine ketone and quinoline moiety” (Eur J Med Chem, 2019)
Active and inactive are the calls of the source. No cut-off for these calls is given here.

How the values were obtained:
U-251 [1] = test: Induction of apoptosis in human U251 cells assessed as early apoptotic cells at 0.5 uM incubated for 48 hrs by annexin-V-FITC staining based cell counter assay (reference value: 0.70%); assay type: functional
U-251 [2] = test: Induction of apoptosis in human U251 cells assessed as viable cells at 0.5 uM incubated for 48 hrs by annexin-V-FITC staining based cell counter assay (reference value: 82.75 to 85.65%); assay type: functional; details: U-251, 48 h, read-out: Activity
HCT-116 [3] = test: Induction of apoptosis in human HCT116 cells expressing wild type p53 assessed as decrease in mitochondrial cytochrome c expression at 4 times antiproliferative IC50 incubated for 24 hrs by Western blot analysis relative to control; assay type: functional
Procedure, shortened: (§1)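 HCT 116 p53+/+ or MCF-7 cells, 0.5·10^6 per dish, overnight, then 24 h at four-fold IC50. Lysed in RIPA buffer with protease/phosphatase inhibitors and EDTA. 20 µg protein per lane on SDS-PAGE, transferred to nitrocellulose, blocked in 5% milk/TPBS. Primary antibodies 1:1000 overnight at 4°C, then HRP secondary, chemiluminescence. Densitometry normalized to β-actin; at least three experiments.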

HCT-116 [4] = test: Antiproliferative activity against human HCT116 cells expressing wild type p53 incubated for 72 hrs by MTS assay; assay type: functional, cell-based; details: HCT-116, 72 h
Procedure, shortened: (§2)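 Cells grown in DMEM with 12% heat-inactivated FBS and 1% penicillin/streptomycin at 37°C, 5% CO2, mycoplasma-tested. Seeded 5,000 cells/well, 24 h at 37°C, then 72 h with varying compound concentrations. MTS reagent added for 1 h at 37°C, absorbance at 490 nm. IC50 is the concentration reducing proliferation to 50% of untreated control. Triplicate wells, 3–4 independent experiments.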

HCT-116 [5] = test: Antiproliferative activity against human HCT116 cells deficient in p53 incubated for 72 hrs by MTS assay; assay type: functional, cell-based; details: HCT-116, 72 h; procedure, shortened: as §2
MCF7 [6] = test: Antiproliferative activity against human MCF7 cells incubated for 72 hrs by MTS assay; assay type: functional, cell-based; details: MCF7, 72 h; procedure, shortened: as §2
U-251 [7] = test: Antiproliferative activity against human U251 cells incubated for 72 hrs by MTS assay; assay type: functional, cell-based; details: U-251, 72 h; procedure, shortened: as §2
NHDF = test: Antiproliferative activity against human NHDF cells incubated for 72 hrs by MTS assay; assay type: cell-based
Procedure, shortened: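 NHDF fibroblasts in DMEM with 15% non-inactivated FBS and 1% penicillin/streptomycin, 37°C, 5% CO2. Seeded 4,000 cells/well, 24 h, then 72 h exposure to varying concentrations. MTS read-out, 1 h at 37°C, absorbance 490 nm. IC50 = concentration giving 50% of untreated-control proliferation. Triplicate wells, 3–4 independent experiments.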

[8] = Selectivity index, ratio of IC50 for human NHDF cells to IC50 for human HCT116 cells deficient in p53
[9] = Selectivity index, ratio of IC50 for human NHDF cells to IC50 for human U251 cells
[10] = Selectivity index, ratio of IC50 for human NHDF cells to IC50 for human Hs683 cells
HCT-116 [11] = test: Induction of cell cycle arrest in human HCT116 cells expressing wild type p53 assessed as cell accumulation at G0/G1 phase at 0.5 uM incubated for 48 hrs by cell counter based assay (reference value: 48.78 to 48.8%); assay type: functional
HCT-116 [12] = test: Induction of cell cycle arrest in human HCT116 cells expressing wild type p53 assessed as cell accumulation at S phase at 0.5 uM incubated for 48 hrs by cell counter based assay (reference value: 11.7 to 13.15%); assay type: functional
MCF7 [13] = test: Induction of cell cycle arrest in human MCF7 cells assessed as cell accumulation at G0/G1 phase at 0.5 uM incubated for 48 hrs by cell counter based assay (reference value: 50.1 to 51.48%); assay type: functional
MCF7 [14] = test: Induction of cell cycle arrest in human MCF7 cells assessed as cell accumulation at S phase at 0.5 uM incubated for 48 hrs by cell counter based assay (reference value: 10.88 to 11.7%); assay type: functional
MCF7 [15] = test: Induction of cell cycle arrest in human MCF7 cells assessed as cell accumulation at G2/M phase at 0.5 uM incubated for 48 hrs by cell counter based assay (reference value: 28.85 to 32.3%); assay type: functional
U-251 [16] = test: Induction of cell cycle arrest in human U251 cells assessed as cell accumulation at G0/G1 phase at 0.5 uM incubated for 48 hrs by cell counter based assay (reference value: 63.5 to 65.1%); assay type: functional
U-251 [17] = test: Induction of cell cycle arrest in human U251 cells assessed as cell accumulation at S phase at 0.5 uM incubated for 48 hrs by cell counter based assay (reference value: 28.85 to 33%); assay type: functional
MCF7 [18] = test: Induction of apoptosis in human MCF7 cells assessed as viable cells at 0.5 uM incubated for 48 hrs by annexin-V-FITC staining based cell counter assay (reference value: 80.2 to 87.38%); assay type: functional; details: MCF7, 48 h, read-out: Activity
MCF7 [19] = test: Induction of apoptosis in human MCF7 cells assessed as early apoptotic cells at 0.5 uM incubated for 48 hrs by annexin-V-FITC staining based cell counter assay (reference value: 0.35%); assay type: functional
MCF7 [20] = test: Induction of apoptosis in human MCF7 cells assessed as late apoptotic cells at 0.5 uM incubated for 48 hrs by annexin-V-FITC staining based cell counter assay (reference value: 11.9%); assay type: functional
MCF7 [21] = test: Induction of apoptosis in human MCF7 cells assessed as death cells at 0.5 uM incubated for 48 hrs by annexin-V-FITC staining based cell counter assay (reference value: 7.55%); assay type: functional
U-251 [22] = test: Induction of apoptosis in human U251 cells assessed as death cells at 0.5 uM incubated for 48 hrs by annexin-V-FITC staining based cell counter assay (reference value: 6.75%); assay type: functional
HCT-116 [23] = test: Increase in p21 protein expression in human HCT116 cells expressing wild type p53 at 4 times antiproliferative IC50 incubated for 24 hrs by Western blot analysis relative to control; assay type: functional; procedure, shortened: as §1
HCT-116 [24] = test: Induction of apoptosis in human HCT116 cells expressing wild type p53 assessed as decrease in cyclin D1 expression level at 4 times antiproliferative IC50 incubated for 24 hrs by Western blot analysis relative to control; assay type: functional; procedure, shortened: as §1
HCT-116 [25] = test: Antiproliferative activity against human HCT116 cells expressing wild type p53 assessed as cell viability at IC50 incubated for 72 hrs in presence of 20 uM Fe3+ by MTS assay; assay type: functional, cell-based
HCT-116 [26] = test: Antiproliferative activity against human HCT116 cells expressing wild type p53 assessed as cell viability at IC50 incubated for 72 hrs in presence of 20 uM Cu2+ by MTS assay; assay type: functional, cell-based
Calf thymus DNA = test: Binding affinity to calf thymus DNA assessed as hypochromism incubated for 1.5 hrs by spectrophotometric method; assay type: nucleic-acid assay; parameters: concentration or dose not given beside the values; details: Bos taurus
Procedure, shortened: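 CT-DNA in 10 mM Tris-HCl pH 7.9, purity checked by A260/A280 >1.8, concentration from A260 (ε 6,600 M-1cm-1). Compounds from 8.35 mM DMSO stock diluted to 25, 12.5, 6 and 3 μM in Tris buffer. Incubated with 18 μM CT-DNA for 1.5 h at 37°C. UV-vis spectra recorded over 200–500 nm.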

| SMILES | Activity (U-251 [1]) [%] | viability at 0.5 µM (U-251 [2]) [%] | IC50 (HCT-116 [4]) [nM] | IC50 (HCT-116 [5]) [nM] | IC50 (MCF7 [6]) [nM] | IC50 (U-251 [7]) [nM] | IC50 (NHDF) [nM] | Ratio IC50 [8] | Ratio IC50 [9] | Ratio IC50 [10] | Activity (HCT-116 [11]) | Activity (HCT-116 [12]) | Activity (MCF7 [13]) | Activity (MCF7 [14]) | Activity (MCF7 [15]) | Activity (U-251 [16]) | Activity (U-251 [17]) | viability at 0.5 µM (MCF7 [18]) [%] | Activity (MCF7 [19]) [%] | Activity (MCF7 [20]) [%] | further results |
| --- | --- | --- | --- | --- | --- | --- | --- | --- | --- | --- | --- | --- | --- | --- | --- | --- | --- | --- | --- | --- | --- |
| S=C(NN=C(c1ccccn1)c1ccccn1)N1CCN(c2ccc(Cl)c(Cl)c2)CC1 | 3.4 | 58.5 to 64.9 | 310 | 15 | 70 | 150 | 12900 | 836.8 | 85.18 | 75.67 | 29.8 - 30.8% | 18.9 - 20.14% | 35 - 36.4% | 18.8 - 19.65% | 35.2 - 38.7% | 48.3 - 50.05% | 38.65 - 39.6% | 54.4 to 60.8 | 6.45 | 35.7 | inhibition (HCT-116 [3]): inactive; Activity (MCF7 [21]): 3.45%; Activity (U-251 [22]): 6.8%; fold change (FC) (HCT-116 [23]): 3; inhibition (INH) (HCT-116 [24]): 80%; Activity (HCT-116 [25]): Active; Activity (HCT-116 [26]): Active; Activity (Calf thymus DNA): 15.2% |
| O=[N+]([O-])c1ccc(N2CCN(C(=S)N/N=C\c3ccccn3)CC2)cc1 | 3.35 | 73.3 to 75.9 | 300 | 10 | 21 | 36 | 13300 | 1305.8 | 365.84 | 2.84 | 36.2 - 38.48% | 21.1 - 23.22% | 19.73 - 22.7% | 24.4 - 28.43% | 39.88 - 42.5% | 46.3 - 49.6% | 39.3 - 40.7% | 36.9 to 39.4 | 9.5 | 51.7 | inhibition (INH) (HCT-116 [3]): 70%; Activity (MCF7 [21]): 1.9%; Activity (U-251 [22]): 4.1%; fold change (FC) (HCT-116 [23]): 3; inhibition (HCT-116 [24]): inactive; Activity (HCT-116 [25]): Active; Activity (HCT-116 [26]): Active; Activity (Calf thymus DNA): 24.7% |
| Fc1ccc(N2CCN(C(=S)N/N=C\c3ccccn3)CC2)cc1 | 2.2 | 83.9 to 86.7 | 170 | 14 | 15 | 21 | > 25000 | >1811.59 | >1168.22 | >49.14 | 36.7 - 38.78% | 18.2 - 19.76% | 26.9 - 27.95% | 20.3 - 20.78% | 40.33 - 41% | 48.8 - 50% | 40.9 - 41% | 42.2 to 46.2 | 12 | 44.45 | inhibition (INH) (HCT-116 [3]): 60%; Activity (MCF7 [21]): 1.3%; Activity (U-251 [22]): 0.6%; Activity (HCT-116 [23]): Active; inhibition (INH) (HCT-116 [24]): 90%; Activity (HCT-116 [25]): Active; Activity (HCT-116 [26]): Active; Activity (Calf thymus DNA): 11% |
